For two compounds, Activity results are on record in ChEMBL document CHEMBL3046809, “Plant tissue distribution and chemical inactivation of six carnation viruses” (Crop Prot, 2007).

Type in all cases: functional, organism-based
Test [1] relates to Carnation Italian ringspot virus. The test is described as follows: Antiviral activity against Carnation Italian ringspot virus infected as compound-treated sap in Saponaria vaccaria at 3% incubated for 60 secs prior to inoculation measured after 6 weeks in green house conditions by non-isotopic molecular hybridisation assay. The essentials: (§1)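 Infected leaves ground in 30 mM phosphate buffer pH 7.0 with 0.5% PVP (1 g/5 ml) and clarified. Sap mixed 1:1 with chemical solution for 60 s; listed concentrations are final, after extract dilution. Buffer-only sap served as control. Treated sap rub-inoculated with carborundum onto three S. vaccaria cv. 'Pink Beauty' plants. Plants held in a greenhouse up to 6 weeks; infection scored by non-isotopic hybridisation.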

Test [2] has the same test system. The test is described as follows: Antiviral activity against Carnation Italian ringspot virus infected compound-treated sap in Saponaria vaccaria at 7% incubated for 60 secs prior to inoculation measured after 6 weeks in green house conditions by non-isotopic molecular hybridisation assay. The essentials:
as §1

The test system is the same in test [3]. As to the kind of experiment: Antiviral activity against Carnation Italian ringspot virus infected as compound-treated sap in Saponaria vaccaria at 5% incubated for 60 secs prior to inoculation measured after 6 weeks in green house conditions by non-isotopic molecular hybridisation assay. A digest of the protocol:
as §1

Test [4] concerns Carnation ringspot virus. As to the kind of experiment: Antiviral activity against Carnation ringspot virus infected compound-treated sap in Saponaria vaccaria at 7% incubated for 60 secs prior to inoculation measured after 6 weeks in green house conditions by non-isotopic molecular hybridisation assay. A digest of the protocol: as §1
Test [5] concerns Carnation ringspot virus. As to the kind of experiment: Antiviral activity against Carnation ringspot virus infected compound-treated sap in Saponaria vaccaria at 5% incubated for 60 secs prior to inoculation measured after 6 weeks in green house conditions by non-isotopic molecular hybridisation assay. The essentials:
as §1

Test [6] relates to Carnation ringspot virus. As to the kind of experiment: Antiviral activity against Carnation ringspot virus infected compound-treated sap in Saponaria vaccaria at 3% incubated for 60 secs prior to inoculation measured after 6 weeks in green house conditions by non-isotopic molecular hybridisation assay. The essentials: as §1
Test [7] concerns Carnation vein mottle virus. As to the kind of experiment: Antiviral activity against Carnation vein mottle virus infected compound-treated sap in Saponaria vaccaria at 7% incubated for 60 secs prior to inoculation measured after 6 weeks in green house conditions by non-isotopic molecular hybridisation assay. The essentials: as §1
Test [8] has as its system Carnation vein mottle virus. The test is described as follows: Antiviral activity against Carnation vein mottle virus infected compound-treated sap in Saponaria vaccaria at 5% incubated for 60 secs prior to inoculation measured after 6 weeks in green house conditions by non-isotopic molecular hybridisation assay. The essentials: as §1
Test [9] deals with Carnation vein mottle virus. The test is described as follows: Antiviral activity against Carnation vein mottle virus infected compound-treated sap in Saponaria vaccaria at 3% incubated for 60 secs prior to inoculation measured after 6 weeks in green house conditions by non-isotopic molecular hybridisation assay. A digest of the protocol: as §1
Test [10] relates to Carnation etched ring virus. As to the kind of experiment: Antiviral activity against Carnation etched ring virus infected compound-treated sap in Saponaria vaccaria at 3% incubated for 60 secs prior to inoculation measured after 6 weeks in green house conditions by non-isotopic molecular hybridisation assay. A digest of the protocol:
as §1

Test [11] relates to Carnation latent virus. The test is described as follows: Antiviral activity against Carnation latent virus infected compound-treated sap in Saponaria vaccaria at 7% incubated for 60 secs prior to inoculation measured after 6 weeks in green house conditions by non-isotopic molecular hybridisation assay. The essentials:
as §1

The subject of test [12] is Carnation latent virus. The test is described as follows: Antiviral activity against Carnation latent virus infected compound-treated sap in Saponaria vaccaria at 5% incubated for 60 secs prior to inoculation measured after 6 weeks in green house conditions by non-isotopic molecular hybridisation assay. The essentials:
as §1

The test system of test [13] is Carnation latent virus. The test is described as follows: Antiviral activity against Carnation latent virus infected compound-treated sap in Saponaria vaccaria at 3% incubated for 60 secs prior to inoculation measured after 6 weeks in green house conditions by non-isotopic molecular hybridisation assay. A digest of the protocol:
as §1

Test [14] relates to Carnation etched ring virus. As to the kind of experiment: Antiviral activity against Carnation etched ring virus infected compound-treated sap in Saponaria vaccaria at 7% incubated for 60 secs prior to inoculation measured after 6 weeks in green house conditions by non-isotopic molecular hybridisation assay. A digest of the protocol: as §1
Test [15] deals with Carnation etched ring virus. The test is described as follows: Antiviral activity against Carnation etched ring virus infected compound-treated sap in Saponaria vaccaria at 5% incubated for 60 secs prior to inoculation measured after 6 weeks in green house conditions by non-isotopic molecular hybridisation assay. A digest of the protocol:
as §1

Test [16] concerns Carnation mottle virus. As to the kind of experiment: Antiviral activity against Carnation mottle virus infected compound-treated sap in Saponaria vaccaria at 7% incubated for 60 secs prior to inoculation measured after 6 weeks in green house conditions by non-isotopic molecular hybridisation assay. The essentials: as §1
In test [17] the test system is Carnation mottle virus. As to the kind of experiment: Antiviral activity against Carnation mottle virus infected compound-treated sap in Saponaria vaccaria at 5% incubated for 60 secs prior to inoculation measured after 6 weeks in green house conditions by non-isotopic molecular hybridisation assay. The essentials: as §1
Test [18] concerns Carnation mottle virus. The test is described as follows: Antiviral activity against Carnation mottle virus infected compound-treated sap in Saponaria vaccaria at 3% incubated for 60 secs prior to inoculation measured after 6 weeks in green house conditions by non-isotopic molecular hybridisation assay. The essentials: as §1

Activity calls are given as the source filed them. No cut-off for these calls is given here.

As to `OCl`, the result (in test [1]; in the test with Carnation ringspot virus [5]; in the test on Carnation ringspot virus [6]; in the test with Carnation mottle virus [17]; with Carnation mottle virus [18]) was inactive. Also, the result (in [2]; in [3]; with Carnation ringspot virus [4]; in test [7]; in [8]; in [9]) was Active. For the same compound, the outcome (in test [10]; in the test with Carnation latent virus [11]; with Carnation latent virus [12]; in the test on Carnation latent virus [13]; in [14]; in test [15]) was Active. For the same compound, the result in the test with Carnation mottle virus [16] was Active.

With `O=P([O-])([O-])O.[Na+].[Na+]`, the outcome (in test [3]; in the test on Carnation ringspot virus [5]; in the test with Carnation latent virus [12]; in test [15]; with Carnation mottle virus [17]) was inactive. In addition, in [8], the outcome was Active.
